NR2E3 ag-1 = agonists of human NR2E3 nuclear receptor | Q9Y5X4 | CHO-S Gal4-NCOR/VP16-NR2E3 two-hybrid, luciferase | inhibition of corepressor binding, % at 3.98 µM | actives 0.35% (n = 360,000) | AID 602229;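 active means inhibition above the mean of all tested compounds plus 3 SD, cut at about 70% in these data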;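 further: 0% = DMSO with NR2E3 transfected cells and 100% = cells lacking NR2E3 construct; higher means lower luciferase signal from less NR2E3 corepressor binding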
PKA-R2B act = activates the human PKA-R2B holoenzyme complex | P22694+P31323 | PKA-R2B holoenzyme dissociation, Cy5-IP20 fluorescence polarization; R2B truncated from residue 108, S112A mutant; 0% DMSO only, 100% 113 µM cGMP | activation, % at 11.4 µM | actives 0.079% (n = 340,000);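 active means activation above a cutoff set at the mean over all compounds plus 3 SD, cut at about 18% in these data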;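 further: higher means more holoenzyme dissociation and a rise in polarization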
PKA-R1A act = activates the PKA-R1A holoenzyme complex. P00514+P68181. PKA-R1A dissociation, Cy5-IP20 fluorescence polarization; scaled: DMSO 0%, 113 µM cGMP 100%. activation, % at 11.4 µM. actives 0.083% (n = 340,000). AID 504707;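 active means percent activation above the mean of all tested compounds plus 3 SD, cut at about 19% in these data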;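 further: higher means more PKAc released from R1A so a rise in polarization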
NR1D1 modulator = modulators of human Rev-erb alpha DNA binding; AID 1259318; P20393; activity, % at 10 µM; Rev-erbα–FITC-DNA binding, fluorescence polarization, 90 min; actives 0.79% (n = 370,000);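 active means activity above about 14%, limit read from the data; passing the limit was not always enough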;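 further: 0% = DMSO wells with 35 nM protein and 100% = DMSO wells with 750 nM protein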
NR2E3 ag-2 = NR2E3 (human) agonism | Q9Y5X4 | GST-NR2E3/biotin-RetCOR TR-FRET, 1536-well | inhibition of corepressor binding, % at 4.78 µM | actives 0.12% (n = 320,000);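 active means percent inhibition above the cutoff of mean plus 3 SD of all tested compounds, set per screening campaign, cut at about 20% in these data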;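 further: 0% = DMSO wells and 100% = biotin wells as full block of FRET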
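Format: 1536-well format; test system: GST-NR2E3 and biotin-RetCOR proteins; read-out basis: percent inhibition of TR-FRET ratio; timing: 5 h incubation at 4 °C; detection: time-resolved FRET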
PG9 Ab binder = binds the HIV-1 gp120 antibody PG9 | AID 624416 | actives 0.43% (n = 360,000) | TR-FRET gp120-PG9 antibody binding | inhibition, % at 6.7 µM; in the data active means inhibition above about 8.5%
R1A FP artifact = FP assay interference, PKA-R1A counter-screen; shares compounds with PKA-R1A act; Cy5-IP20 peptide alone, fluorescence polarization artifact counterscreen; activation, % at 11.4 µM; actives 7% (n = 280); AID 504799;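 active means mean activation over triplicate runs exceeds the adjusted cutoff derived for the parent primary screen, cut at about 19% in these data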;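 further: no PKA protein present so any polarization rise reflects compound interference; 0% = tracer peptide mix alone and 100% = mix with added PKA catalytic subunit; higher means stronger polarization artifact and likely false positive in parent screen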
PKA-R1A act conf = confirmation of PKA-R1A complex activators | activation, % at 11.4 µM | AID 504800 | shares compounds with PKA-R1A act | actives 9% (n = 280) | Cy5-IP20 fluorescence polarization, PKA-R1A holoenzyme dissociation;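 active means mean activation over replicate wells exceeds the adjusted hit threshold taken from the earlier primary screen, cut at about 20% in these data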;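 further: 0% = holoenzyme mix with DMSO only and 100% = cGMP-activated control wells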
Target sequence (P00514 whole entry, looked up): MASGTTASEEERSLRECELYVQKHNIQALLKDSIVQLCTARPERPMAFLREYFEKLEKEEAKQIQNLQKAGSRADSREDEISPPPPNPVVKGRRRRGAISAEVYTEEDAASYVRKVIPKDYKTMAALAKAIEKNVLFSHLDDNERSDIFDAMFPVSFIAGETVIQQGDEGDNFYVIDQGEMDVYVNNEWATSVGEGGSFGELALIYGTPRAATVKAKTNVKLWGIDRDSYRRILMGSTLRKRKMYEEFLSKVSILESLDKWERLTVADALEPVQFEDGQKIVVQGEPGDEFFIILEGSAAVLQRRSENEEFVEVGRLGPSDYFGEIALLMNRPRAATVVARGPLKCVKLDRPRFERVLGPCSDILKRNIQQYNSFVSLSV
* marks the source's active call; other numbers are inactive results; · = no result shown. Shown are actives, neighbours in structure and some others; about 1.6% of the full set was active somewhere.

SMILES	NR2E3 ag-1	PKA-R2B act	PKA-R1A act	NR1D1 modulator	NR2E3 ag-2	PG9 Ab binder	R1A FP artifact	PKA-R1A act conf
COc1cc2oc(=O)cc(-c3ccc(-c4ccc(C)cc4)cc3)c2c(OC)c1OC	-30	-1	-7	7	·	0	·	·
O=C(O)C(Cc1ccccc1)N1C(=O)/C(=C/C=C/c2ccco2)SC1=S (configuration not stated)	-23	4	3	-32	·	-2	·	·
COc1ccc2nc(NC(=O)c3ccc(NC(=O)C4CCCO4)cc3)sc2c1 (configuration not stated)	-19	5	20*	16	1	2	0	-2
COCCCn1c(SCC(=O)NC2CCCC2)nnc1-c1ccco1	8	-3	26*	-14	1	0	3	1
Cc1cc(NC(=O)c2ccc(Br)o2)ccc1NC(=O)c1ccco1	-16	-1	19*	7	5	0	2	4
CCOC(=O)N1CCN(C(=O)C[C@H]2C[C@@]3(C(=O)OC)C(=C[C@H](C4CCCC4)O[C@@H]3C)N(Cc3cccc4ccccc34)C2=O)CC1	·	·	·	-11	·	·	·	·
COc1ccc(N2CCCN(CC(=O)Nc3ccccc3C)CC2)cc1	·	·	·	-3	·	·	·	·
NC(=O)c1ccc[n+]([C@@H]2O[C@H](COP(=O)([O-])OP(=O)(O)OC[C@H]3O[C@@H](n4cnc5c(N)ncnc54)[C@H](O)[C@@H]3O)[C@@H](O)[C@H]2O)c1	·	·	·	-3	·	·	·	·
COc1ccc(Cn2ccnc2)cc1Br	-19	8	20*	-5	0	-1	1	1
COC(=O)[C@]12C[C@H](CC(=O)NCCCCc3ccccc3)C(=O)N(Cc3cccc4ccccc34)C1=C[C@H](C1CCCC1)O[C@@H]2C	·	·	·	0	·	·	·	·
CC(C)(C)NC(=O)[C@@H](c1cccnc1)N(C(=O)c1ccco1)c1ccc(C(C)(C)C)cc1	·	·	·	-1	·	·	·	·
O=C(NCc1ccccc1Cl)c1ccc(S(=O)(=O)N2CCCC2)cc1	-1	-8	-7	6	4	1	·	·
O=C(NCc1ccccc1Cl)c1ccc(S(=O)(=O)Nc2cccc(C(F)(F)F)c2)cc1	16	12	22*	-6	2	-1	26*	22*
COc1ccc2[nH]c(=O)c(CN(C(=O)c3ccccn3)c3ccccc3)cc2c1	-17	-2	20*	0	-2	2	1	-1
COc1ccc(N2C(=O)c3ccccc3C2=O)cc1	0	-8	-9	-1	-3	-1	·	·
O=C(CSc1nc2ccccc2nc1N1CCCC1)Nc1ccc(Cl)cc1	-57	-6	-10	0	2	-1	·	·
COc1ccccc1NC(=O)N(C)C[C@H]1Oc2ncc(C#CCN(C)C)cc2C(=O)N([C@H](C)CO)C[C@H]1C	-14	-13	21*	·	·	·	0	-1
CC(C)C(=O)NNC(=O)c1cc2sccc2s1	-14	-2	23*	-6	2	0	-1	2
O=C(CCCN1C(=O)/C(=C\c2ccccc2)SC1=S)Nc1ccc(O)cc1	8	·	·	2	0	-2	·	·
CCCCN1C(=O)N2Cc3ccc(C)cc3C2CS1(=O)=O (configuration not stated)	·	·	·	3	·	·	·	·
O=C(Cn1cnc2ccccc2c1=O)Nc1ccc(S(=O)(=O)N2CCOCC2)cc1	-1	2	19*	8	3	0	0	3
CN1C(=S)N(c2cccnc2)C(=O)/C1=C\c1ccc(N(C)C)cc1	-8	-5	9	7	·	-4	·	·
NS(=O)(=O)c1ccc(CCNC(=O)c2cc(-c3ccc(Br)cc3)nc3ccccc23)cc1	-26	11	-2	17	1	6	·	·
Cc1cccc(/C=N/n2c(-c3cc(-c4ccccc4)n[nH]3)n[nH]c2=S)c1	-20	4	19*	-12	0	0	-3	-2
O=C1N(C2CCCC2)C[C@@H]2C[C@@H](c3cccn3-c3ccccn3)N3CCC[C@@]123	-23	5	20*	-2	1	-3	2	2
